Assay results as given in ChEMBL document CHEMBL3232839, “Identification of isosilybin a from milk thistle seeds as an agonist of peroxisome proliferator-activated receptor gamma” (J Nat Prod, 2014).
The source made the active and inactive calls. The rule behind the calls is not given here.

Assays:
[1] = target: T1, Peroxisome proliferator-activated receptor gamma (Homo sapiens) (UniProt P37231); experiment: Agonist activity at human PPAR-gamma expressed in HEK293 cells at 30 uM after 18 hrs by luciferase reporter gene assay relative to control
T1 sequence (whole entry): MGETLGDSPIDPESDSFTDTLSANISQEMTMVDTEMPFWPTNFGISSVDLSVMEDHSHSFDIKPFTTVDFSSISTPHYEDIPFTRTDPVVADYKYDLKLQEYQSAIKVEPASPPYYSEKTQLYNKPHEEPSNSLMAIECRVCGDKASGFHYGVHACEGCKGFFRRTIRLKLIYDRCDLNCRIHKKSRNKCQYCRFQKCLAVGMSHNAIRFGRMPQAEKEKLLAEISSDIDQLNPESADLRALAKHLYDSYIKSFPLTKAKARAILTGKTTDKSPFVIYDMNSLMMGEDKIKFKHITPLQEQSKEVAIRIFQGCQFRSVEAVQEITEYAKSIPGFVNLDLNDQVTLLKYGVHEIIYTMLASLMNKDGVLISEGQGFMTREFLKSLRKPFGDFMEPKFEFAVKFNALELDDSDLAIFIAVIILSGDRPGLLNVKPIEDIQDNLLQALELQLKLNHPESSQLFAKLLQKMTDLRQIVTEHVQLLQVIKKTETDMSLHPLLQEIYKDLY

[2] = target: T1, Peroxisome proliferator-activated receptor gamma (Homo sapiens); experiment: Transactivation of human PPAR-gamma expressed in HEK293 cells after 18 hrs by luciferase reporter gene assay relative to control; assay type: cell-based
In short: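 HEK-293 cells transiently co-transfected by calcium phosphate with full-length human PPARγ expression plasmid (pSG5-PL-hPPAR-gamma1), tk-PPREx3-luc reporter and EGFP internal control. Cells were reseeded and treated for 18 h, with 0.1% DMSO as vehicle. Luciferase was normalized to EGFP fluorescence and expressed as fold induction over vehicle. Means ± SD of three independent experiments, each in quadruplicate.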

[3] = target: T1, Peroxisome proliferator-activated receptor gamma (Homo sapiens); experiment: Reduction of pioglitazone-mediated human PPAR-gamma activation expressed in HEK293 cells after 18 hrs by luciferase reporter gene assay; assay type: cell-based
In short: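 Co-treatment assay in human PPARγ/tk-PPREx3-luc/EGFP-transfected HEK-293 cells. Pioglitazone at varied concentrations was applied with or without 30 μM compound for 18 h, with DMSO vehicle at 0.1%. Luciferase was normalized to EGFP fluorescence and expressed as fold over vehicle. Means ± SD of three independent experiments in quadruplicate.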

[4] = target: T1, Peroxisome proliferator-activated receptor gamma (Homo sapiens); experiment: Agonist activity at human PPAR-gamma expressed in HEK293 cells at 30 uM after 18 hrs by luciferase reporter gene assay in presence of T0070907

Row | Compound | Activity [1] | other results
1 | COc1cc([C@H]2Oc3ccc([C@H]4Oc5cc(O)cc(O)c5C(=O)[C@@H]4O)cc3O[C@@H]2CO)ccc1O |  | fold change (FC) [1]: 2.08; Activity [2]: Dose-dependent effect; Activity [3]: Active; Activity [4]: inactive
2 | O=C1c2c(O)cc(O)cc2O[C@H](c2ccc(O)c(O)c2)[C@H]1O | inactive | 
3 | COc1cc([C@H]2Oc3cc([C@H]4Oc5cc(O)cc(O)c5C(=O)[C@@H]4O)ccc3O[C@@H]2CO)ccc1O | inactive | 
4 | COc1cc(C2Oc3c(O)cc([C@H]4Oc5cc(O)cc(O)c5C(=O)[C@@H]4O)cc3C2CO)ccc1O (stereo not given in full) | inactive | 
5 | COc1cc([C@@H]2Oc3cc([C@H]4Oc5cc(O)cc(O)c5C(=O)[C@@H]4O)ccc3O[C@H]2CO)ccc1O | inactive | 
6 | COc1cc([C@@H]2[C@H]3CO[C@@]4(O)C(=O)[C@@H]2C=C([C@H]2Oc5cc(O)cc(O)c5C(=O)[C@@H]2O)[C@@H]34)ccc1O | inactive | 
7 | COc1cc([C@@H]2Oc3ccc([C@H]4Oc5cc(O)cc(O)c5C(=O)[C@@H]4O)cc3O[C@H]2CO)ccc1O | inactive | 
